Hits are enriched below; roughly 3.3% of the tested compounds scored in any of these assays.
TCR CD3 inh: blocks the human TCR-CD3 interaction; AID 651800; inhibition, % at 9.4 µM; 360,000 compounds, 0.37% hits; TAMRA-labeled TCR probe fluorescence, biochemical; in the data active means inhibition above about 19%;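 further: recombinant mutant TCR 2C K166C tagged with TAMRA read by polarization; 0% = receptor in buffer alone and 100% = receptor with positive control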
PRMT1 inh: inhibitors of human PRMT1 | inhibition, % at 2.79 µM | 370,000 compounds, 1.3% hits | Q99873 | AID 652257 | recombinant PRMT1, activity-based probe fluorescence polarization;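 active means inhibition above about 21% made by adding two undisclosed values, limit read from the data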
Target sequence (Q99873 whole entry, looked up): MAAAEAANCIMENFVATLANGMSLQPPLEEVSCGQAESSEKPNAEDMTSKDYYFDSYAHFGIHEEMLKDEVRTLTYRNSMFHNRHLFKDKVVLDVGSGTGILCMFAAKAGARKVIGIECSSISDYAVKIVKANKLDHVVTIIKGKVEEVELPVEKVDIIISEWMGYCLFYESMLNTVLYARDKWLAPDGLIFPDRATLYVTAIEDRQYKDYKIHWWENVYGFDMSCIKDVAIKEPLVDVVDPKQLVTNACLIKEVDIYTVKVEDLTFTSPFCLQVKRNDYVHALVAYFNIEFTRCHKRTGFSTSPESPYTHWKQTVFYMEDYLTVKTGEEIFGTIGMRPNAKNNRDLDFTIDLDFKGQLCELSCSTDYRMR
SIAE inh: inhibitors of human sialic acid acetylesterase SIAE | Q9HAT2 | 370,000 compounds, 0.69% hits | inhibition, % at 9.66 µM | AID 1053197 | SIAE FP-Rh probe binding, fluorescence polarization;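 active means inhibition above a cutoff: mean of compounds within the control limits plus 3 SD of those, cut at about 17% in these data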;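 further: 0% = plate median of compound wells and 100% = probe without SIAE protein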
rCAG binder: molecules binding r(CAG) RNA repeats; r(CAG) RNA repeat, TO-PRO-1 dye displacement fluorescence; inhibition, % at 3 µM; 370,000 compounds, 1.3% hits; AID 651821;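 active means inhibition above the plate cutoff, the mean of all test compounds on that plate plus 3 SD, cut at about 35% in these data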;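 further: 0% = DMSO alone and 100% = 100 µM mitoxantrone as full dye displacement; higher means more dye released from RNA so lower well fluorescence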
mABHD4 FP: inhibitors of mouse ABHD4. Q8VD66. purified mABHD4, FP-Rh probe fluorescence polarization. inhibition, % at 8.92 µM. 370,000 compounds, 0.54% hits. AID 720543;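 active means inhibition exceeding the mean over every tested compound plus 3 SD, cut at about 30% in these data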;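 further: 0% = plate median of compound wells and 100% = S159A mutant with DMSO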
Target sequence (Q8VD66 whole entry, looked up): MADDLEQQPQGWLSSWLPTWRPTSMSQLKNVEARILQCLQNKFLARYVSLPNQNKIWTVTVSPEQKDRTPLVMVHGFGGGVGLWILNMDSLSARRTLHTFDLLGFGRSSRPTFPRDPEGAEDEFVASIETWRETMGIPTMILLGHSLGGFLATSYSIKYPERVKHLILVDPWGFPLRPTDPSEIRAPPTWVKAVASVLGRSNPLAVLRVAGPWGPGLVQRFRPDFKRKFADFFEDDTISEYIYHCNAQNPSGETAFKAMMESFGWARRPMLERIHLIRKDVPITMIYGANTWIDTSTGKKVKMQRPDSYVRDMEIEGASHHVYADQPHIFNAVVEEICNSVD
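Assay system: wild-type mouse ABHD4 protein; compound: single nominal dose of 8.92 µM, 0.89% DMSO final; schedule: 45 min + 60 min at 25 °C; measured by: FP readout, ex 525 nm / em 598 nm; evaluation: % inhibition of FP-Rh probe binding versus controls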
rCAG binder conf: r(CAG) RNA repeat binding, confirmation. shares compounds with rCAG binder. TO-PRO-1 dye displacement fluorescence. inhibition, % at 3 µM. 4,300 compounds, 70% hits. AID 652065;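 active means inhibition above a per-plate cutoff, the mean inhibition of sample wells plus 3 SD, cut at about 35% in these data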;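 further: loss of TO-PRO-1 fluorescence as compound displaces dye from 1x1 AA loop RNA; 0% = DMSO only wells and 100% = 100 µM mitoxantrone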
DNA CAG counter: DNA CAG dye complex inhibition counter-screen | d(CAG) DNA oligo TO-PRO-1 dye displacement, fluorescence | inhibition, % at 3 µM | AID 652068 | 4,300 compounds, 94% hits | shares compounds with rCAG binder;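 active means inhibition above its plate's cutoff, the mean test-well inhibition plus 3 SD, cut at about 4.8% in these data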;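 further: 0% = DNA dye mix with DMSO and 100% = 100 µM mitoxantrone; hits displace the dye from DNA and so lower well fluorescence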
DNA CAG DR: DNA CAG dye complex inhibition, dose response counter-screen; shares compounds with rCAG binder; DNA CAG/GTC duplex TO-PRO-1 dye displacement fluorescence; IC50, µM; 250 compounds, 20% hits; AID 686960; in the data active means IC50 below about 10 µM
The depositor's hits bear a star; i = inactive; . = no result given; ! = not active in a repeat.

SMILES	TCR CD3 inh	PRMT1 inh	SIAE inh	rCAG binder	mABHD4 FP	rCAG binder conf	DNA CAG counter	others
O=C1N=c2ccccc2=C1c1sc(NS(=O)(=O)c2ccccc2)nc1O	9.1	2.1	-10.2	41.3*	28.4	24.8	6.0*
Cc1cc(C)cc(-n2cccc2/C=C2/C(=N)N3C(=NC2=O)SN=C3S(C)(=O)=O)c1	-5.3	3.4	-58.2	88.9*	-83.7	87.6*	61.4*
COc1ccccc1NS(=O)(=O)c1cc([N+](=O)[O-])ccc1N/N=C/c1c[nH]c2ccccc12	-6.3	-1.7	6.2	74.4*	9.3	71.2*	35.6*
Cc1ccc(S(=O)(=O)NN=Cc2c(O)ccc3ccccc23)cc1	-4.3	3.1	12.1	41.5*	10.8	46.2*	15.4*
CC(C)(C)c1ccc(Oc2ccc(NC(=O)C3CC=CCC3C(=O)O)cc2)cc1 (stereo unspecified)	2.3	0.2	7.4	34.7*	-6.3	45.4*	11.7*
COc1cc(/C=C/C(=O)O)cc(S(=O)(=O)NC2CCCC2)c1OC	-13.0	-1.9	-0.6	5.5	-3.5	.	.
Cc1oc(-c2ccccc2)cc1C(=O)Nc1cccc(/C=C\C(=O)O)c1	1.4	5.5	-19.4	40.5*	-33.2	28.7	5.7*
O=C(Nc1ccc(F)cc1)OC[C@@H]1CSCCS(=O)(=O)N1	-5.7	5.1	1.3	0.6	-9.0	.	.
O=C(O)c1ccc(Nc2nc3ccccc3nc2NS(=O)(=O)c2ccc(F)cc2)cc1	4.5	-3.3	-4.1	40.6*	5.9	53.3*	21.1*
CCOC(Cn1cc([N+](=O)[O-])c(=O)[nH]c1=O)OCC	-10.5	-4.2	9.4	0.1	-1.1	.	.
C=CCN1C(=O)[C@@H](CC(=O)N2CCCCC2)[C@]2(C(=O)OCC)CCCCC/C=C/12	.	-1.8	-0.2	-0.1	3.8	.	.
O=C(O)COc1ccccc1/C=C1\SC(=Nc2ccc(F)cc2)N(c2ccc(F)cc2)C1=O	0.8	2.7	-10.0	40.3*	-1.4	65.0*	24.1*
COC(=O)C1CN(Cc2ccc(C)cc2)CCS(=O)(=O)N1Cc1cn(Cc2ccc(OC)cc2)nn1 (stereo unspecified)	.	-0.9	4.7	-1.4	0.7	.	.
CSCC[C@@H](Nc1nc(-c2ccccc2)nc2c1oc1ccccc12)C(=O)O	8.4	-2.1	-19.0	69.0*	-16.3	70.8*	24.7*
O=C(Nc1cc(Br)ccc1O)c1cc(-c2ccccc2)on1	8.8	-0.2	-17.7	3.9	-2.0	.	.
Cc1cc(S(=O)(=O)Nc2ccc(C(=O)N3CCN(c4ccccc4O)CC3)cc2)ccc1F	-6.2	-1.5	-1.8	12.9	-6.2	.	.
N#Cc1c(NC(=O)/C=C/c2ccco2)sc2c1CCCC2	5.7	13.9	-2.9	37.9*	-7.9	25.7	13.6*
COc1ccc(Br)cc1CNC(=O)Cc1c(C(=O)O)[nH]c2ccc(Cl)cc12	12.0	0.4	0.3	58.0*	-12.6	44.9*	11.5*
Cc1ccc(N2CCN(S(=O)(=O)c3ccc(C)cc3)CC2)cc1	-1.2	-2.1	-3.9	0.4	1.5	.	.
NC(=S)NN=C(c1ccc(F)cc1)C1CC1	5.3	-1.6	10.0	2.2	2.2	.	.
Cc1cc(C)cc(C(=O)OCCN2CCN(C3CN(Cc4cn(Cc5ccc([N+](=O)[O-])cc5)nn4)S(=O)(=O)C3)CC2)c1 (stereo unspecified)	.	2.6	-0.9	8.1	-8.4	.	.
Cc1ccccc1CN1CCCCC(NC(=O)Nc2cccc(F)c2)C1=O (stereo unspecified)	.	1.7	-1.2	5.0	-0.5	.	.
O=S1(=O)c2c(NCc3ccco3)cccc2Oc2ccccc2CN1Cc1cn(Cc2ccc(C(F)(F)F)cc2)nn1	.	-2.1	3.3	11.7	-5.7	.	.
N#CCc1ccc(OC[C@@H](O)CN2CCC(C(O)(c3ccccc3)c3ccccc3)CC2)cc1	.	-3.9	0.3	2.3	5.1	.	.
CCN1CCN(Cc2ccc(NC(=O)c3cc(NC(=O)C4=NN(c5ccccc5)C(=O)C4)cc(OC)c3)cc2C(F)(F)F)CC1	-0.1	-4.5	11.8	37.8*!	14.3	33.3	19.6*
SMILES	TCR CD3 inh	PRMT1 inh	SIAE inh	rCAG binder	mABHD4 FP	rCAG binder conf	DNA CAG counter	others
N#C/C(C(=O)Nc1ccc(Cl)cc1)=C(/S)Nc1ccccc1	-0.9	90.5*	5.7	55.8*	19.6	70.8*	24.1*	DNA CAG DR=i
CCCCOc1ccc(C(=O)NC2CCCCN(CC)C2=O)cc1 (stereo unspecified)	.	-0.4	2.9	-3.2	0.9	.	.
O=S(=O)(Nc1ncccn1)c1ccc(NC(=S)N2CCN(c3cccc(C(F)(F)F)c3)CC2)cc1	4.1	0.3	4.8	49.9*	1.2	58.6*	15.6*
O=C(OCc1cn(Cc2c(F)cccc2F)nn1)N1CCOCC1	.	-0.5	6.3	1.3	0.5	.	.
CC(=O)Nc1nc(-c2ccc(Br)s2)cs1	7.6	0.9	-3.2	2.7	-2.4	.	.
O=C1CCC[C@H]2C[C@H](NCc3ccc(F)cc3F)CC[C@]23CCCN13	.	4.9	0.2	.	1.1	.	.
O=C1/C(=C\c2ccco2)SC(=S)N1Cc1ccccc1	-10.4	19.1	5.7	26.1	0.6	.	.
O=c1cc(-c2ccc(O)c(-c3c(O)cc(O)c4c(=O)cc(-c5ccc(O)cc5)oc34)c2)oc2cc(O)cc(O)c12	7.9	1.4	-29.7	92.3*	-76.2	78.7*	52.8*
O=C(COc1ccc(F)cc1Cl)Nc1ccc(S(=O)(=O)Nc2nccs2)cc1	3.0	1.2	-10.3	43.4*	-9.6	39.9*	13.0*
CCc1ccc(S(=O)(=O)Nc2ccc(O)c3ccccc23)cc1	-10.9	6.2	-4.4	20.5	28.9	.	.
CCCCOc1ccc(C(=O)Nc2ccc(S(=O)(=O)Nc3onc(C)c3C)cc2)cc1	12.4	-0.1	-9.1	77.2*	-2.0	53.5*	21.0*
O=C1C(c2cc(=O)c3ccccc3[nH]2)=C(O)c2ccccc21	2.7	-3.9	-8.3	62.5*	14.6	35.7*	8.5*
CCOC(=O)C1=C(O)/C(=C/c2ccc(OCC(=O)O)c(OCC)c2)SC1=Nc1ccc(C)cc1	-1.1	2.8	-17.5	44.7*	-26.5	67.8*	24.6*
CC1(C(=O)NS(=O)(=O)c2cccc(Cl)c2)CCN1C(=O)Cc1ccc(-c2ccccc2)cc1 (stereo unspecified)	-6.1	-2.0	0.5	73.6*	2.3	68.4*	29.4*
COc1ccc([C@H]2C[C@@H](n3cc(C4CC4)nn3)[C@H](O)CN2CC2CCCCC2)cc1	2.9	-3.2	-1.9	4.7	-5.7	.	.
O=C(NNC(=S)NC(=O)c1cccnc1)c1ccccc1	15.4	4.7	7.9	1.5	13.6	.	.
COc1cccc(NC(=S)N(Cc2ccc(C(=O)O)cc2)Cc2ccc(OC)c(OC)c2)c1	1.1	6.5	-6.6	12.2	-4.0	.	.

Source: PubChem BioAssay (The Scripps Research Institute Molecular Screening Center)
